In ChEMBL document CHEMBL4316619 (Bioorg Med Chem Lett, 2019):
Activity calls are given as the source filed them. No cut-off for these calls is given here.

Key:
[1] = Drug level in C57BL/6 mouse plasma at 30 mg/kg, ip measured at 4 hrs; format: ADME, organism-based
How it was run: (§1)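 Male C57BL/6 mice, single intraperitoneal 30 mg/kg dose, N=3. Plasma, liver and lung concentrations followed over time to give concentration-time profiles, from which Tmax, Cmax, terminal t1/2, AUClast and AUCINF were derived.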

[2] = Stability of the compound in mouse liver microsomes assessed as parent compound remaining measured after 30 mins; format: ADME, Microsome; conditions: read-out: Stability
How it was run: (§2)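 Mouse liver microsomes; percent parent compound remaining measured at 0, 15 and 30 min.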

[3] = Drug level in C57BL/6 mouse lung at 30 mg/kg, ip measured at 8 hrs; format: ADME, organism-based; conditions: in vivo
How it was run: (§3)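 Male C57BL/6 mice received a single intraperitoneal dose of 30 mg/kg (N=3). Compound concentrations were followed over time in plasma, liver and lung. Tmax, Cmax, terminal t1/2, AUClast and AUCINF were derived from the mean concentration-time profiles.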

[4] = Drug level in C57BL/6 mouse plasma at 30 mg/kg, ip measured at 3 hrs; format: ADME, organism-based; how it was run: as §1
[5] = Drug level in C57BL/6 mouse liver at 30 mg/kg, ip measured at 4 hrs; format: ADME, organism-based; conditions: in vivo; how it was run: as §3
Influenza A virus = test: Antiviral activity against Influenza A virus A/PR/8/34 (H1N1) infected in MDCK cells assessed as reduction in virus titer measured after 48 hrs by hemagglutination assay; format: functional; conditions: A/Puerto Rico/8/1934(H1N1)
How it was run: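 MDCK cells were infected with A/PR/8/34 (H1N1) at MOI 0.1 and incubated with compound for 48 h. Supernatant virus was then quantified by hemagglutination assay and standard TCID50 analysis. The single-concentration screen used 10 μM and reports fold reduction in titer. Dose-response runs used triplicate cultures, with percent titer decrease back-calculated from TCID50.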

[6] = Drug level in C57BL/6 mouse plasma at 30 mg/kg, ip measured at 0.5 hrs; format: ADME, organism-based; how it was run: as §1
[7] = Cytotoxicity against MDCK cells assessed as reduction in cell viability measured on day 5 by Celltiter-Glo luminescence assay; format: cell-based, Canis lupus familiaris; conditions: dog, MDCK cells
How it was run: (§4)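 MDCK cells were infected with seasonal influenza A strains through NIAID resources and scored for protection from virus-induced cell death. Compounds were tested at four concentrations (0.8, 4, 20, 100 μM). EC50/EC90 (reduction of viral cell death) and CC50 (reduction of cell viability) were derived in μM, and SI50 = CC50/EC50.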

MDCK [8] = test: Cytotoxicity against MDCK cells assessed as reduction in cell viability up to 100 uM measured after 48 hrs by CellTiter Glo assay; format: cell-based, Canis lupus familiaris; conditions: dog
How it was run: (§5)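 MDCK cells were incubated with compound under the conditions of the 48 h replication assay. Cytotoxicity was read with the CellTiter-Glo ATP viability assay. Follow-up viability testing used 5, 10, 50 and 100 μM.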

[9] = Drug level in C57BL/6 mouse liver at 30 mg/kg, ip measured at 3 hrs; format: ADME, organism-based; conditions: in vivo; how it was run: as §3
[10] = AUC (infinity) in C57BL/6 mouse liver at 30 mg/kg, ip; format: ADME, organism-based; set-up: dose 30 mg/kg, time infinity, route intraperitoneal; how it was run: as §3
[11] = AUClast in C57BL/6 mouse liver at 30 mg/kg, ip; format: ADME, organism-based; set-up: dose 30 mg/kg, time 0 - last, route intraperitoneal; how it was run: as §3
[12] = Drug level in C57BL/6 mouse lung at 30 mg/kg, ip measured at 3 hrs; format: ADME, organism-based; conditions: in vivo; how it was run: as §3
[13] = Drug level in C57BL/6 mouse lung at 30 mg/kg, ip measured at 4 hrs; format: ADME, organism-based; conditions: in vivo; how it was run: as §3
MDCK [14] = test: Cytotoxicity against MDCK cells assessed as reduction in cell viability measured after 48 hrs by CellTiter Glo assay; format: cell-based, Canis lupus familiaris; conditions: dog; how it was run: as §5
[15] = Apparent permeability across basolateral to apical side in human Caco2 cells measured after 2 hrs in presence of 3% BSA; format: ADME, cell-based; conditions: caco-2, 2 h
How it was run: (§6)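 Permeability was measured across Caco-2 monolayers in both directions, apical to basolateral and basolateral to apical. […] Runs were done with and without 3% BSA, and mass recovery (%) was reported for each direction. Efflux ratio = Papp B→A / Papp A→B.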

[16] = Drug level in C57BL/6 mouse lung at 30 mg/kg, ip measured at 2 hrs; format: ADME, organism-based; conditions: in vivo; how it was run: as §3
[17] = Drug level in C57BL/6 mouse lung at 30 mg/kg, ip measured at 48 hrs; format: ADME, organism-based; conditions: in vivo; how it was run: as §3
[18] = Terminal half life in C57BL/6 mouse liver at 30 mg/kg, ip; format: ADME, organism-based; conditions: read-out: beta t1/2 (converted); how it was run: as §1
[19] = Drug level in C57BL/6 mouse plasma at 30 mg/kg, ip measured at 48 hrs; format: ADME, organism-based; how it was run: as §1
[20] = Stability of the compound in mouse liver microsomes assessed as parent compound remaining measured after 15 mins; format: ADME, Microsome; conditions: read-out: Stability; how it was run: as §2
[21] = Apparent permeability across apical to basolateral side in human Caco2 cells measured after 2 hrs in presence of 3% BSA; format: ADME, cell-based; conditions: caco-2, 2 h; how it was run: as §6
[22] = Tmax in C57BL/6 mouse liver at 30 mg/kg, ip; format: ADME, organism-based; how it was run: as §1
[23] = Drug level in C57BL/6 mouse lung at 30 mg/kg, ip measured at 0.083 hrs; format: ADME, organism-based; conditions: in vivo; how it was run: as §3
[24] = Drug level in C57BL/6 mouse lung at 30 mg/kg, ip measured at 12 hrs; format: ADME, organism-based; conditions: in vivo; how it was run: as §3
[25] = Apparent permeability across apical to basolateral side in human Caco2 cells measured after 2 hrs; format: ADME, cell-based; conditions: caco-2, 2 h; how it was run: as §6
[26] = Drug level in C57BL/6 mouse plasma at 30 mg/kg, ip measured at 0.083 hrs; format: ADME, organism-based; how it was run: as §3
[27] = Aqueous kinetic solubility of the compound; format: physicochemical; conditions: buffer
Influenza B virus = test: Antiviral activity against Influenza B virus (B/Brisbane/60/2008) infected in MDCK cells assessed as reduction in virus-induced cytopathic effect measured on day 5 by Celltiter-Glo luminescence assay; format: functional, organism-based
Influenza A virus H3N2 = test: Antiviral activity against Influenza A virus (A/Brisbane/10/2007(H3N2)) infected in MDCK cells assessed as reduction in virus-induced cytopathic effect measured on day 5 by Celltiter-Glo luminescence assay; format: functional, organism-based; conditions: 120 h; how it was run: as §4
[28] = Drug level in C57BL/6 mouse plasma at 30 mg/kg, ip measured at 8 hrs; format: ADME, organism-based; how it was run: as §1
[29] = Toxicity in C57BL/6 mouse assessed as adverse effect at 30 mg/kg, ip; format: organism-based; conditions: in vivo
[30] = Drug level in C57BL/6 mouse lung at 30 mg/kg, ip measured at 0.5 hrs; format: ADME, organism-based; conditions: in vivo; how it was run: as §3
[31] = Apparent permeability across basolateral to apical side in human Caco2 cells assessed as drug recovery in presence of 3% BSA; format: ADME, cell-based; conditions: caco-2; how it was run: as §6
[32] = molecular target: Non-structural protein 1 (Influenza A virus (strain A/Puerto Rico/8/1934 H1N1)) (UniProt P03496); test: Inhibition of NS1 in Influenza A virus A/PR/8/34 (H1N1) infected in MDCK cells assessed as restoration of protein-induced reduction in IFN-beta mRNA expression at 20 uM measured after 6 hrs by RT-PCR analysis; format: cell-based; conditions: Influenza A virus (A/Puerto Rico/8/1934(H1N1))
Sequence of Non-structural protein 1 (Influenza A virus (strain A/Puerto Rico/8/1934 H1N1)) (P03496 whole entry): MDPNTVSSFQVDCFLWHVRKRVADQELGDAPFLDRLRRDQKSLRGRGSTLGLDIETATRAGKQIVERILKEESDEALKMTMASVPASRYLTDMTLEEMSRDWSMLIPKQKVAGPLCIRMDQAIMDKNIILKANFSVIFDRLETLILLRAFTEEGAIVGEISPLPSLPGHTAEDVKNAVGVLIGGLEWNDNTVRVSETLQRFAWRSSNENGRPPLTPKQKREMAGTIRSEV
How it was run: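 MDCK cells infected with A/PR/8/34 at MOI 2 and incubated 6 h with compound at 20 μM. Cells harvested; IFN-β and β-actin mRNA detected by RT-PCR. Poly(I:C) lane serves as positive control for IFN-β induction.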

[33] = Drug level in C57BL/6 mouse plasma at 30 mg/kg, ip measured at 2 hrs; format: ADME, organism-based; how it was run: as §1

Question: Which results are given for COc1cc(-c2ccnc3c2c(C)nn3-c2ccc(C(F)(F)F)cc2)ccc1O?
Answer: concentration at 4 h [1]: 1200 nM; remaining at 0.5 h [2]: 45%; Drug uptake [3]: 3931 nmol/kg; concentration at 3 h [4]: 1730 nM; Drug uptake [5]: 13997 nmol/kg; IC90 (Influenza A virus): 0.155 µM; concentration at 0.5 h [6]: 5760 nM; CC50 at 5 day [7]: 19.8 to 27.8 µM; Activity (MDCK [8]): Non-Toxic; Drug uptake [9]: 10058 nmol/kg; AUC(0-inf) [10]: 80300 ng·h/mL; AUC(0-t) [11]: 80200 ng·h/mL; Drug uptake [12]: 10951 nmol/kg; Drug uptake [13]: 11477 nmol/kg; Activity (MDCK [14]): Non-Toxic; Papp [15]: 0.27 ×10⁻⁶ cm/s; Drug uptake [16]: 16568 nmol/kg; Drug uptake [17]: 15 nmol/kg; half-life [18]: 4.7 h; concentration at 48 h [19]: 3 nM; remaining at 0.25 h [20]: 66%; Papp [21]: 0.22 ×10⁻⁶ cm/s; Tmax [22]: 0.25 h; Drug uptake [23]: 20891 nmol/kg; Drug uptake [24]: 1741 nmol/kg; Papp [25]: 0.1 ×10⁻⁶ cm/s; concentration at 0.083 h [26]: 2950 nM; Kinetic_solubility [27]: 3.1 µM; Activity (Influenza B virus): inactive; EC50 (Influenza A virus H3N2): 17 µM; EC90 (Influenza A virus H3N2): > 50 µM; concentration at 8 h [28]: 555 nM; Activity [29]: Non-Toxic; Drug uptake [30]: 36057 nmol/kg; Drug recovery [31]: 81%; inhibition [32]: Active; concentration at 2 h [33]: 2530 nM
